EC50 data for four molecules are collected here from BindingDB's records for doi:10.1021/jm049090z (The Bristol-Myers Squibb Pharmaceutical Research Institute, 2005).

Each structure is given as a SMILES string.

The test addresses T1, DNA topoisomerase 1 (Homo sapiens, UniProt P11387).
T1 sequence (P11387 whole entry): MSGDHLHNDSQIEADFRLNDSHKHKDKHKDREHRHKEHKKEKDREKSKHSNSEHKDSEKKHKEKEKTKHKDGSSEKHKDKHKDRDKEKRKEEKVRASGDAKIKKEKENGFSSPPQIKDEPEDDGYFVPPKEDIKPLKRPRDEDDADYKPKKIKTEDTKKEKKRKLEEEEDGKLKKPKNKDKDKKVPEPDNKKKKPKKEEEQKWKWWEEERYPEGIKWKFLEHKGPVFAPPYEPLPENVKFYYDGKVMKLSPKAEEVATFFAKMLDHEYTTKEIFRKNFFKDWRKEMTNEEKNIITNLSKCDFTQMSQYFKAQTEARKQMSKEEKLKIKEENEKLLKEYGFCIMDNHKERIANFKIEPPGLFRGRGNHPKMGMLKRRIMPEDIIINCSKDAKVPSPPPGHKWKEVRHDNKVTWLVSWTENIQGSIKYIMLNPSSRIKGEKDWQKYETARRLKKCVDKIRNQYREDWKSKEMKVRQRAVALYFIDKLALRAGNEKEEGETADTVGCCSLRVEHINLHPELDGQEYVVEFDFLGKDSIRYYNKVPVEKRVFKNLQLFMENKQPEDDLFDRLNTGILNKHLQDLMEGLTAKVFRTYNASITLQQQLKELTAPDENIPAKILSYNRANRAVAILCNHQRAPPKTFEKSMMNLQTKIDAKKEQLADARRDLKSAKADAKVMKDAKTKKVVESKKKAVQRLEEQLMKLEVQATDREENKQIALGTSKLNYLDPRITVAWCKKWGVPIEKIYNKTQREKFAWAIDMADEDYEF
Briefly: Topoisomerase I activity for single-strand breaks in the DNA substrate. An outline of the steps:
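Topo I-mediated DNA cleavage assay using covalently closed, supercoiled phage PM2 DNA as substrate; read-out is induction of single-strand breaks.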
Consider `O=C1NC(=O)c2c1c1c3cc(F)c(F)cc3sc1c1c2c2cc(F)c(F)cc2n1C1OC(CO)C(F)(F)C(O)C1O` (centres undefined) [13-(5,5-difluoro-3,4-dihydroxy-6-hydroxymethyltetrahydro-2H-2-pyranyl)-2,3,9,10-tetrafluoro-5,6,7,13-tetrahydrobenzo[4,5]thieno[2,3-a]pyrrolo[4,3-c]carbazole-5,7-dione], for which a half-maximal response (EC50) required 0.08 µM. That is a double-digit nanomolar value.

Take `O=C1NC(=O)c2c1c1c3cc(F)c(F)cc3[nH]c1c1c2c2cc(F)c(F)cc2n1C1OC(CF)C(O)C(O)C1O` (centres undefined) [2,3,9,10-tetrafluoro-12-(6-fluoromethyl-3,4,5-trihydroxytetrahydro-2H-2-pyranyl)-6,7,12,13-tetrahydro-5H-indolo[2,3-a]pyrrolo[3,4-c]carbazole-5,7-dione]: the EC50 (in general, the concentration that produces a half-maximal response) amounted to 0.48 µM.

The molecule `O=C1NC(=O)c2c1c1c3cc(F)ccc3[nH]c1c1c2c2cc(F)ccc2n1C1OC(CF)[C@@H](O)C(O)C1O` (some centres undefined) [Name not given] registered an EC50 of 0.704 µM.

Molecule `O=C1NC(=O)c2c1c1c3cc(F)c(F)cc3sc1c1c2c2cc(F)c(F)cc2n1C1OC(CF)C(O)C(O)C1O` (centres undefined) [2,3,9,10-tetrafluoro-13-(6-fluoromethyl-3,4,5-trihydroxytetrahydro-2H-2-pyranyl)-5,6,7,13-tetrahydrobenzo[4,5]thieno[2,3-a]pyrrolo[4,3-c]carbazole-5,7-dione] gave an EC50 of 0.24 µM.
